# Measured values published in the EternaBench riboswitch data.
# Tested on: MS2 coat protein
# Assay: apparent Kd, MS2 coat protein; higher = weaker binding; RNA-MaP array; FMN 200 µM where present
# In short: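 Designs were transcribed by stalled E. coli RNA polymerase on Illumina sequencing-chip clusters. They were titrated with SNAP-549-labelled MS2 coat protein from 0.7 or 1.5 nM, doubling to 3 µM, without and then with constant ligand. Buffer: 100 mM Tris-HCl pH 7.5, 80 mM KCl, 4 mM MgCl2, BSA, DTT, yeast tRNA, Tween-20. Green signal was normalised to red-channel RNA signal and control-cluster median Fmax. Apparent Kd is the median of filtered per-cluster binding-curve fits.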
# [1] = designed as: OFF switch for flavin mononucleotide, no ligand
# [2] = ligand present: flavin mononucleotide, designed as: OFF switch for flavin mononucleotide
# [3] = designed as: ON switch for flavin mononucleotide, no ligand
# [4] = ligand present: flavin mononucleotide, designed as: ON switch for flavin mononucleotide
Sequence,apparent Kd [1] [nM],apparent Kd [2] [nM],apparent Kd [3] [nM],apparent Kd [4] [nM]
UCCUUCUGUUGAGGAUAUGUAAGACAGCGGCUGCUAUUGCGGCCCGCUGAUACAGAAGGCAACAUGAGGAUCACCCAUGUUCAA,22.9,163,–,–
UCCUCUUUGAAGAAGGCGUGGCCAUGCAAGCCGCGAGGAUAUUCACAUGAGGAUCACCCAUGUGGAUUUCAGUCCGCUCAAAAC,13.4,68,–,–
UCCCUAAGGCAGGCCGACCAUACAUGAGGAUCACCCAUGUCGAGAAGGUGCUCACGGGUGGGUGGCAAGGAUAUCGGGUCGGAU,–,–,92.9,43.6
CGUGUCGUAUGAGGAUAUGGUCAGCUUUGCUGACCAGAAGGCAUGUCAAUAGACAUGAGGAUCACCCAUGUAGUAAAGACACGA,–,–,378,40.6
UUGGUUCUCGUAGGAUAUGUAGGAUAUGCCUACAUGAGGAUCACCCAUGUUCGCAUGGCAGAAGGACAGAAGGACGAUCACCAU,–,–,378,17.3
AUCGGCUGGCAGAAGGGCUAUGUGAUCCGGUUUUACAUGAGGAUCACCCAUGUAGCCUCGCGCUAGCAGGAUAUGCAACGGCUG,–,–,175,40.4
CCUGGCUUAGGAUAUACAGGAUCCGGGAACCCGGAAGUGAAACAUGAGGAUCACCCAUGUAGAAGGAAGAAAGC,28.8,16.5,–,–
UCUACAUAAAUUCAUCAAUACAGUAAGGAUAUGAGAUACAUGAGGAUCACCCAUGUGCAUGUGAAUUAGAAGGUACAAUUAACU,14.4,12,–,–
CGUAACUACAUAGGAUAUUGAUACAUGAGGAUCACCCAUGUUUUUGGGAUUAGUUUAAUAUUAAGCAAGAAGGAUGAAGUUACG,–,–,45.4,31.1
UUAGAAAUGUUAGGAUAUUAAUAUUUUUUUAGUAUGAUCUACAUGAGGAUCACCCAUGUUAAAAUUAAGAAGGAACAUUUUAUU,69.7,56.9,–,–
UUAAUCUGAACAUGAGGAUCACCCAUGUAUCUUACCUUAGGACAGGAUAUAGAUGUUAAGAAUUACUAGAAGGGUCAGUAUAUU,–,–,42.5,35.9
GUCAGCUCGUGAGGAUAUACAACACUGCUUCGGCAGUGUAUUAAGAUCACAUGAGGAUCACCCAUGUAGAAGGCACGAGCUGAA,13.7,245,–,–
GGGUAGAUCGGAGGAUAUCAUGUAAAUACAUGAGGAUCACCCAUGUCGAUGGAGACAUCGGAGAUUGAGAAGGCCGAUGUACCG,–,–,166,8.4
GAUAGGCGAGGAUAUACAUGAGGAUCACCCAUGUAAGUAAGCCUGGCUGAAACUGAAUGUAGAAGGCGCACAUU,18.4,45.1,–,–
AUUAAACAUGAGGAUCACCCAUGUCAACAAAGUCGAGGAUAUGGGCAAAUAAAAUAAGUACCAGAAGGCGAAUAAU,–,–,113,24.2
CAGCGAUAGCUGAAUGGUACAUGGGAGGAUAUGGGUUGAACAUGAGGAUCACCCAUGUUAUAAUACUAGAAGGCCCAUGUACCU,–,–,16.6,5.45
AAAGAGCGAGGAUAUACAUGAGGAUCACCCAUGUAAAGAUGCAUGGUCUGAACGUCUGGUAGAAGGCGUAUGAA,135,120,–,–
GGGCUGUCAGGAUAUCGCGCGCGCGCGGAAAUGUGUGUGUGUGAGAAGGGACAUGAGGAUCACCCAUGUGGCCC,35.6,36.8,–,–
UGUCGGCGCAGAGGAUAUUACAUGAGGAUCACCCAUGUAUGAACCAAUAGCUGGAAACAGCAAUGUAAGAAGGCUGCUCCGACA,12.5,154,–,–
CAUGUCCUCACAGGAUAUGCUGGACUUUGUCCAGCAGAAGGGUGAACAUGAGGAUCACCCAUGUAGUGGACAUGUAUAUUUAAU,–,–,543,276
AAUUAUUUACAGAAGGAGUAAGAUUAUGUAUUACUAGGAUAUGUUCACAUGAGGAUCACCCAUGUCAUUGUAGGUUUUUUAUGU,12,9.95,–,–
UAACCUCGCGUCAGGAUAUGCGAGGACUGUGACGUGCAGAAGGGACAUGAGGAUCACCCAUGUGAAAGAAUUAA,25.2,25.4,–,–
GUACGUGGACAGAAGGCGACAUGAGGAUCACCCAUGUUGGCUCGCGUAUGAGCAAUCCGCAUGAUUGAGGAUAUGUCUGCGGGC,9.05,49.7,–,–
UAUAUAAUAUUACACAUGAGGAUCACCCAUGUACAUGGGAUAGAGGAUAUACAAAUAUUAGUGGUGUAGAAGGUUAAUAUAUAU,266,71,–,–
AACUCACAUGAGGAUCACCCAUGUGAGGAUAUAUAAAUAUAUAUGUUAUUAUAUAUUUAUAGAAGGCGCGUGAU,44.1,46.9,–,–
AUCCGGCGUGUAGGAUAUGGAAACGAUUAGGAUCCAGAAGGACAUGAGGAUCACCCAUGUACAUGUAAACAGUCAUCACCGGAA,14.5,52.2,–,–
AGCUGUGGCCGAGGAUAUGCUACUUCAAUAACCGAAAUAUAAUCGGACAUGAGGAUCACCCAUGUAGAGAAGGCGGUCUCAGCA,14,11,–,–

Sequence,apparent Kd [1] [nM],apparent Kd [2] [nM],apparent Kd [3] [nM],apparent Kd [4] [nM]
CCAUUUCAGUAAGGAUAUAUAAACAUGACGAUACAUGAGGAUCACCCAUGUGUAGAAGGUACUAAUACAUAUAAUACAAUGCUC,19.2,15.7,–,–
CUUUUGUGAGGAUAUUCGUCAUAAGGUUGUAAACCUGUGACGAAGAAGGCACAUGAGGAUCACCCAUGUGUCCU,15.7,26.4,–,–
UAUGGUAAAGUCAGGAUAUACGUACAUAAUUCUAGGUAGAAGGGACAUGAGGAUCACCCAUGUAUGGUAGUGUU,73,84,–,–
CCCUACACCGAGAAGGGCACGUAUUGAAGAGGGUGCCAGGAACAUCACAUGAGGAUCACCCAUGUGCAGGAUAUCGGCAGGAAC,9.41,19.9,–,–
ACAAUGUGGUAAGGAUAUCCAAUGGCAUCCCUAGGAGAAGGUAUCACAUGAGGAUCACCCAUGUGAAGGAUGGGUUAUCGCAAA,223,121,–,–
AUCUCGUCAGGAUAUGACUACAUAAAAAAUAAAAAAUGUAGUCAGAAGGGACAUGAGGAUCACCCAUGUACCAA,19.1,18.4,–,–
AACCUAUUACAGAAGGCCAGCUACAUGAGGAUCACCCAUGUCGAGUCAUGGAGGAUAUGUAGUAAUUUGCCCGCGGGCGAGUAC,–,–,31.3,5.78
UUCAGCGAUCAAGGAUAUCUAUAUUCAUGAGGACAUGAGGAUCACCCAUGUUGAUUACCCAUGAGGGAGAAGGUGGACAUGAGG,–,–,40.1,23.5
UGGUACUCGGGAGGAUAUGGGAAGAUACAUGAGGAUCACCCAUGUUUAAGAAUGCCGAGAGGCAACUAGAAGGCCCUAGUACCU,–,–,457,23.4
UGUUGUAUUACAGGAUAUCUAUUGUUUUAAUUUAGAGAAGGGUAUUCACAUGAGGAUCACCCAUGUAUAUACGAGGAAGUUGUG,–,–,54,61
UGAAAUCAUGUAGGAUAUGCAUGGCGCAGCUACGCAGAAGGACAUGAGGAUCACCCAUGUUAUAGCUACCCAGUUCGGUGGCAA,30.6,173,–,–
GUACUGUAGUGAGGAUAUACGAGCUCGAUAGAGCGGCGAUCCAUAUAUACAUGAGGAUCACCCAUGUAGAAGGCACUUCAGUAC,7.07,96.5,–,–
GGUACUCAAAGAGUACCAAUACGAACAUGAGGAUCACCCAUGUAGGAUAUGAAAACGCCGGAGUAGCAGAAGGACAUGUGCCUA,11.4,11.1,–,–
CUGCAGUAAGGAUAUACAUGAGGAUCACCCAUGUAGCAACUUACAUAACGAAACGCAUGUAGAAGGUACCAGAU,14,15.4,–,–
CCGCUCGAAGGAUAUACAAUCCUCAGACUCUUCGACCAAAGACAUGAGGAUCACCCAUGUAGAAGGUCGGCGGA,13.3,25.9,–,–
GAAUAAUUGAUCCAAUUUAACUACAUGAGGAUCACCCAUGUGCAGGAUAUCGUAAUAUUUAAUUACGAGAAGGGCAAGAACGGU,366,516,–,–
AAGUAUAAGGGCAUUAAACAUGAGGAUCACCCAUGUACAAUAGAGGAUAUGCAUUUUGGUUUAGAGUAGAAGGUUAGAGAAUAU,28,33.4,–,–
AGGUGAGCUCGAUGGCGACAUGAGGAUCACCCAUGUACGAUCAGAAGGGCUCGGGCAAGAAGUGGGCAGGAUAUGGUCGGUGCC,3.88,4.51,–,–
AAUCGUAGAACGAUCACUACCAGUCAGGAUAUACAUGAGGAUCACCCAUGUCGUGUCGACAGCAUGUAGAAGGGACGGUUAUAU,27.1,66,–,–
GCGCUGCGUCAGAAGGGCCGAAAAGAGAAGAUGGCAGGAUAUGACAUGAGGAUCACCCAUGUACACGUCGCCAUGGGUGUUGGU,184,36.4,–,–
AGAUAACACCAGAAGGACAUGAGGAUCACCCAUGUAGGAUAUGGGCAUCACUCGAGAAAGAAACGACCAAAAGGACACGUGGUC,–,–,177,13.4
GCGUAUUAGGUGUAGCUAGACAUUCAAGAAGGGUGAAGAACAUGAGGAUCACCCAUGUAGUUUUUACAGGAUAUUGAUUUACGC,–,–,269,14.9
GGUACUCAAAGAGUACUUGGUCGAACAUGAGGAUCACCCAUGUAGGAUAUGCUAAGCAAGAAGUAGCAGAAGGACAUGUGCAGC,14.8,56.5,–,–
CCACGUCACAUGAACAUGAGGAUCACCCAUGUAAAUUCUCAUGAGGAUAUGGAUCCUAAUUGGAUCCAGAAGGCAUGGACGUGG,–,–,842,348
GAUCUGUCGGUUGACCCAACAUGAGGAUCACCCAUGUAUGUGGAGGAUAUCUAGAUCUGCGGACGAGAGAAGGCCGCAUACGUU,69,421,–,–
AUUGGUGAGUAGAAGGUACGAUAUUAGUUAUAGUAAGGAUAUACUAACAUGAGGAUCACCCAUGUAUAAAUGGAUAAAUUAUCU,–,–,11.7,8.98
UUUCGGAGCAGAGGAUAUUACAUGAGGAUCACCCAUGUAUGAACCAAUAGCUGGAAACAGCAAUGUAAGAAGGCUGCUCCGACA,11.2,182,–,–
